# Experimental data published in ChEMBL document CHEMBL1122069, “Double-head haptens. Synthesis of and experimentally induced contact sensitivity to substances containing two unrelated haptens, pyrocatechol and alpha-methylene-gamma-butyrolactone, in the same molecule” (1982).
# Assays:
# Assay type in all cases: functional
# [1] = species on record: Cavia porcellus; experiment: Results of Open epicutaneous test (OET) in guinea pigs sensitized by mono […] (18) and expressed as No. of sensitive animals out of 8 animals tested
# Procedure, shortened: (§1)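 Guinea pigs sensitized by an injection repeated 4 times on alternate days, followed by 15 days rest before open epicutaneous challenge. Controls received intradermal 1:1 FCA-saline emulsion on alternate days, five injections in all. Irritation thresholds were first set on FCA-injected controls using the elicitation procedure. Read-out was average skin reaction and number of sensitive animals.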
# [2] = species on record: Cavia porcellus; experiment: Open epicutaneous test (OET) was conducted using 0.72 M compound deposited on a circular shaved flank of guinea pig sensitized by mono […] (19); erythema plus swelling going well beyond test area.; procedure, shortened: as §1
# [3] = species on record: Cavia porcellus; experiment: Open epicutaneous test (OET) was conducted using 0.72 M compound deposited on a circular shaved flank of guinea pig sensitized by mixture of mono […] (18) and (19); erythema on the test area; procedure, shortened: as §1
# [4] = species on record: Cavia porcellus; experiment: Results of Open epicutaneous test (OET) in guinea pigs sensitized by mono […] (19) and expressed as No. of sensitive animals out of 8 animals tested; procedure, shortened: as §1
# [5] = species on record: Cavia porcellus; experiment: Results of Open epicutaneous test (OET) in guinea pigs sensitized by mixture of mono […] (18) and (19) and expressed as No. of sensitive animals out of 8 animals tested; procedure, shortened: as §1
# [6] = species on record: Cavia porcellus; experiment: Open epicutaneous test (OET) was conducted using 0.72 M compound deposited on a circular shaved flank of guinea pig sensitized by mono […] (18); no reaction; procedure, shortened: as §1
# [7] = species on record: Cavia porcellus; experiment: Open epicutaneous test (OET) was conducted using 0.72 M compound deposited on a circular shaved flank of guinea pig sensitized by double […] (3); no reaction; procedure, shortened: as §1
# [8] = species on record: Cavia porcellus; experiment: Results of Open epicutaneous test (OET) in guinea pigs sensitized by bi […] (3) and expressed as No. of sensitive animals out of 8 animals tested; procedure, shortened: as §1
# [9] = species on record: Cavia porcellus; experiment: Open epicutaneous test (OET) was conducted using 0.72 M compound deposited on a circular shaved flank of guinea pig sensitized by mono […] (19); no reaction; conditions: in the assay text read “0.072 M” for “0.72 M”; procedure, shortened: as §1
# [10] = species on record: Cavia porcellus; experiment: Open epicutaneous test (OET) was conducted using 0.72 M compound deposited on a circular shaved flank of guinea pig sensitized by bi […] (3); erythema on the test area; conditions: in the assay text read “0.072 M” for “0.72 M”; procedure, shortened: as §1
# [11] = species on record: Cavia porcellus; experiment: Open epicutaneous test (OET) was conducted using 0.72 M compound deposited on a circular shaved flank of guinea pig sensitized by mono […] (18); erythema on the test area; procedure, shortened: as §1
Compound,No. of sensitive animals [1],Average skin reaction [2],Average skin reaction [3],No. of sensitive animals [4],No. of sensitive animals [5],Average skin reaction [6],Average skin reaction [7],No. of sensitive animals [8],Average skin reaction [9],Average skin reaction [10],Average skin reaction [11]
C=C1CC(CCCCCCc2cccc(OC)c2OC)OC1=O (centres undefined),0,2.6,1.1,8,8,0,0,0,,,
C=C1CC(CCCCCCc2cccc(O)c2O)OC1=O (centres undefined),3,,0.9,1,8,0.2,,6,<0.1,0.9,
CC1CC(CCCCCCc2cccc(O)c2O)OC1=O (centres undefined),7,,1.1,0,8,,,6,0,0.8,1.4
